Measured values reported in ChEMBL document CHEMBL1828528, “Acyclic nucleoside thiophosphonates as potent inhibitors of HIV and HBV replication” (Eur J Med Chem, 2011).
Activity calls are given as the source filed them. The rule behind the calls is not given here.

Columns and labels:
[1] = system: Human immunodeficiency virus 2; assay: Antiviral activity against 100 TCID50 wild-type Human immunodeficiency virus type 2 ROD infected in C8166 cells assessed as inhibition of syncytia formation after 4 days by microscopic analysis; type: functional, organism-based; settings: Human immunodeficiency virus 2, ISOLATE ROD, C8166, 96 h
[2] = system: Human immunodeficiency virus 1; assay: Antiviral activity against 125 TCID50 wild type HIV1 LAI infected in human H9 cells assessed as reduction in viral replication measured on day 7 post infection by reverse transcriptase activity; type: functional, organism-based; settings: Human immunodeficiency virus 1, LAI, H9, 168 h
Procedure, shortened: (§1)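 PHA-P-activated PBMC (1.5 × 10^5; donor cells stimulated 3 days with 1 μg/mL PHA-P plus 5 IU/mL IL-2) or H9 cells (5 × 10^5) in RPMI-1640/10% FCS. Cells pre-treated 30 min with graded compound concentrations, then infected with HIV-1 LAI (100 or 125 TCID50). Supernatant RT activity read on day 7. EC50 from quadratic fit of % inhibition; triplicates, PBMC repeated with a second donor.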

[3] = system: Human immunodeficiency virus 1; assay: Antiviral activity against 6250 TCID50 wild type HIV1 LAI infected in human H9 cells assessed as reduction in viral replication measured on day 7 post infection by reverse transcriptase activity; type: functional, organism-based; settings: Human immunodeficiency virus 1, LAI, H9, 168 h
Procedure, shortened: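 H9 cells in RPMI-1640/10% FCS given graded compound concentrations, then infected with a high inoculum of 6250 TCID50 HIV-1 LAI. Supernatant reverse transcriptase activity measured on day 7 post infection. EC50 taken as the concentration giving 50% reduction of viral replication.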

[4] = system: Human immunodeficiency virus 1; assay: Antiviral activity against 100 TCID50 wild type HIV1 LAI infected in human PBMC assessed as reduction in viral replication measured on day 7 post infection by reverse transcriptase activity; type: functional, organism-based; settings: Human immunodeficiency virus 1, LAI, 168 h; procedure, shortened: as §1
[5] = system: Human immunodeficiency virus 1; assay: Antiviral activity against HIV1 clade A isolate 4113 infected in human H9 cells assessed as inhibition of viral replication; type: functional, organism-based; settings: Human immunodeficiency virus 1, clade A isolate 4113, H9
Procedure, shortened: (§2)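 H9 cells infected with HIV-1 clinical isolates of clades A, B, C, D, A/E, F and G, in the presence of graded compound concentrations. EC50 is the concentration reducing viral replication by 50%.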

[6] = system: Human immunodeficiency virus 1; assay: Antiviral activity against HIV1 clade B isolate 2101 infected in human H9 cells assessed as inhibition of viral replication; type: functional, organism-based; settings: Human immunodeficiency virus 1, clade B isolate 2101, H9; procedure, shortened: as §2
[7] = system: Human immunodeficiency virus 1; assay: Antiviral activity against HIV1 clade B isolate 1722 infected in human H9 cells assessed as inhibition of viral replication; type: functional, organism-based; settings: Human immunodeficiency virus 1, clade B isolate 1722, H9; procedure, shortened: as §2
[8] = system: Human immunodeficiency virus 1; assay: Antiviral activity against HIV1 clade C isolate 2914 infected in human H9 cells assessed as inhibition of viral replication; type: functional, organism-based; settings: Human immunodeficiency virus 1, clade C isolate 2914, H9; procedure, shortened: as §2
[9] = system: Human immunodeficiency virus 1; assay: Antiviral activity against HIV1 clade D isolate 1649 infected in human H9 cells assessed as inhibition of viral replication; type: functional, organism-based; settings: Human immunodeficiency virus 1, clade D isolate 1649, H9; procedure, shortened: as §2
[10] = system: Human immunodeficiency virus 1; assay: Antiviral activity against HIV1 clade A/E isolate 2165 infected in human H9 cells assessed as inhibition of viral replication; type: functional, organism-based; settings: Human immunodeficiency virus 1, clade A/E isolate 2165, H9; procedure, shortened: as §2
[11] = system: Human immunodeficiency virus 1; assay: Antiviral activity against HIV1 clade F isolate 2338 infected in human H9 cells assessed as inhibition of viral replication; type: functional, organism-based; settings: Human immunodeficiency virus 1, clade F isolate 2338, H9; procedure, shortened: as §2
[12] = system: Human immunodeficiency virus 1; assay: Antiviral activity against HIV1 clade G isolate 3187 infected in human H9 cells assessed as inhibition of viral replication; type: functional, organism-based; settings: Human immunodeficiency virus 1, clade G isolate 3187, H9; procedure, shortened: as §2
Hepatitis B virus = assay: Antiviral activity against Hepatitis B virus infected in human HepAD38 cells assessed as reduction in viral DNA level after 6 days by real time quantitative PCR analysis; type: functional, organism-based; settings: HePAD38, 144 h
Procedure, shortened: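 Tetracycline-regulated HepAD38 cells (5 × 10^5) induced after 2–3 days by PBS wash and feeding with medium lacking tetracycline and G418, with or without compound. Medium changed at day 3. Intracellular HBV DNA quantified by TaqMan Q-PCR at day 6 post induction against a full-genome plasmid standard curve, expressed as % of untreated. Actives retested.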

Coxsackievirus B4 = assay: Antiviral activity against Coxsackie virus B4 infected in HeLa cells assessed as inhibition of virus-induced cytopathic effect up to 200 uM measured on day 3 post infection by microscopic analysis; type: functional, organism-based
Procedure, shortened: (§3)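 HeLa monolayers at confluency infected with 100 CCID50 of virus. Compound dilutions up to 200 μM added after 1–2 h adsorption. Cytopathic effect recorded microscopically on day 3 relative to untreated controls.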

[13] = system: Respiratory syncytial virus; assay: Antiviral activity against Respiratory syncytial virus infected in HeLa cells assessed as inhibition of virus-induced cytopathic effect up to 200 uM measured on day 3 post infection by microscopic analysis; type: functional, organism-based; procedure, shortened: as §3
Influenza A virus = assay: Antiviral activity against influenza A virus; type: functional, organism-based
Human respirovirus 3 = assay: Antiviral activity against Parainfluenza virus 3 infected in african green monkey Vero cells assessed as inhibition of virus-induced cytopathic effect up to 200 uM measured on day 3 post infection by microscopic analysis; type: functional, organism-based
Procedure, shortened: (§4)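 Confluent Vero cell monolayers inoculated with 100 CCID50 of virus. Compound added after 1–2 h adsorption, tested up to 200 μM. Microscopic CPE scoring on day 3 post infection versus untreated controls.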

Sindbis virus = assay: Antiviral activity against Sindbis virus infected in african green monkey Vero cells assessed as inhibition of virus-induced cytopathic effect up to 200 uM measured on day 3 post infection by microscopic analysis; type: functional, organism-based; procedure, shortened: as §4
Punta Toro virus = assay: Antiviral activity against Punta Toro virus infected in african green monkey Vero assessed as inhibition of virus-induced cytopathic effect cells up to 200 uM measured on day 3 post infection by microscopic analysis; type: functional, organism-based; procedure, shortened: as §4
Feline coronavirus = assay: Antiviral activity against Feline coronavirus infected in CrFK cells assessed as inhibition of virus-induced cytopathic effect up to 200 uM measured on day 3 post infection by microscopic analysis; type: functional, organism-based
Procedure, shortened: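 Confluent CrFK cells inoculated with 100 CCID50 of virus. Compounds up to 200 μM added after 1–2 h adsorption. Cytopathic effect recorded microscopically at day 3 relative to untreated controls.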

Vero = assay: Cytotoxicity against african green monkey Vero cells up to 200 uM; type: cell-based; settings: chlorocebus sabaeus
Procedure, shortened: (§5)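 Uninfected confluent Vero, CrFK, HEL or HeLa cultures incubated with serial compound dilutions (up to 200 μM) for the same period as the antiviral assays. Minimal toxic concentration is the lowest giving microscopically detectable alteration of cell morphology.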

Human alphaherpesvirus 1 = assay: Antiviral activity against Herpes simplex virus type 1 KOS infected in HEL cells assessed as inhibition of virus-induced cytopathic effect; type: functional, organism-based; settings: Human alphaherpesvirus 1, KOS
Procedure, shortened: (§6)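 Confluent HEL cell monolayers inoculated with 100 CCID50 of virus. Compounds added after a 1–2 h adsorption period. Virus-induced cytopathic effect scored microscopically at 3 days post infection as % of untreated controls. EC50 derived from graphical plots.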

Vaccinia virus = assay: Antiviral activity against Vaccinia virus infected in HEL cells assessed as inhibition of virus-induced cytopathic effect; type: functional, organism-based; settings: Orthopoxvirus vaccinia; procedure, shortened: as §6
[14] = Cytotoxicity against human HEL cells assessed as alteration in cellular morphology by microscopic analysis; type: cell-based; procedure, shortened: as §5

SMILES	EC50 [1]	EC50 [2]	EC50 [3]	EC50 [4]	EC50 [5]	EC50 [6]	EC50 [7]	EC50 [8]	EC50 [9]	EC50 [10]	EC50 [11]	EC50 [12]	EC50 (Hepatitis B virus)	inhibition (Coxsackievirus B4)	inhibition [13]	Activity (Influenza A virus)	inhibition (Human respirovirus 3)	inhibition (Sindbis virus)	inhibition (Punta Toro virus)	inhibition (Feline coronavirus)	other results
C[C@H](Cn1cnc2c(N)ncnc21)OCP(=O)([O-])[S-].[Na+].[Na+] (stereo partly drawn)	7.9 µM	0.38 µM	9.7 µM	4.2 µM	4.49 µM	0.47 µM	0.51 µM	0.38 µM	0.71 µM	0.34 µM	0.2 µM	0.12 µM	2.8 µM	inactive	inactive	inactive	inactive	inactive	inactive	inactive	Activity (Vero): Non-toxic; EC50 (Human alphaherpesvirus 1): 169 µM; EC50 (Vaccinia virus): 80 µM; MCC [14]: > 200 µM
Nc1ncnc2c1ncn2CCOCP(=O)([O-])[S-].[Na+].[Na+] (stereo not drawn)	23 µM	1.9 µM	17 µM	14 µM	1.64 µM	0.49 µM	2.8 µM	0.49 µM	2.77 µM	0.3 µM	0.22 µM	0.88 µM	3 µM	inactive	inactive	inactive	inactive	inactive	inactive	inactive	Activity (Vero): Non-toxic; EC50 (Human alphaherpesvirus 1): 40 µM; EC50 (Vaccinia virus): 84 µM; MCC [14]: > 200 µM
